Measured values as given in ChEMBL document CHEMBL1687803, “Elevated linezolid resistance in clinical cfr-positive Staphylococcus aureus isolates is associated with co-occurring mutations in ribosomal protein L3” (2010).
Converted amounts (≈) assume the structure as drawn.

Experiments:
Assay type in all cases: functional
Staphylococcus aureus [1] = experiment: Antibacterial activity against laboratory-derived Staphylococcus aureus isolate 29213-2 harboring ribosomal protein L3 Gly155Arg/Met169Leu mutant by broth microdilution method
Outline: (§1)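 MICs were measured by CLSI broth microdilution against the S. aureus ATCC 29213 parent or its isogenic L3 mutants. The mutants had been selected earlier in vitro with oxazolidinones. Oxazolidinones and comparator antibiotics were tested. L3 mutations use staphylococcal numbering.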

Staphylococcus aureus [2] = experiment: Antibacterial activity against clinical-derived Staphylococcus aureus isolate 42262 by broth microdilution method
Outline: (§2)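 MICs were measured by broth microdilution following CLSI guidelines against clinical cfr-positive S. aureus isolates. Oxazolidinones and comparator antibiotics were tested. Extra ribosomal mutations were identified by sequencing 23S rRNA domain V of all alleles and the rplC and rplD genes.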

Staphylococcus aureus [3] = experiment: Antibacterial activity against laboratory-derived Staphylococcus aureus isolate 29213-3 harboring ribosomal protein L3 deltaPhe127-His146 mutant by broth microdilution method; outline: as §1
Staphylococcus aureus [4] = experiment: Antibacterial activity against clinical-derived Staphylococcus aureus isolate 51312 harboring ribosomal protein L3 deltaMet169-Gly174 mutant by broth microdilution method; outline: as §2
Staphylococcus aureus [5] = experiment: Antibacterial activity against laboratory-derived Staphylococcus aureus ATCC 29213 harboring cfr-containing p42262 by broth microdilution method
Outline: (§3)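 The S. aureus ATCC 29213 parent and its isogenic L3 mutants carried the cfr plasmid p42262, introduced by electroporation. The plasmid came from clinical strain 42262. MICs were then measured by CLSI broth microdilution against oxazolidinones and comparator antibiotics.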

Staphylococcus aureus [6] = experiment: Antibacterial activity against laboratory-derived Staphylococcus aureus isolate 29213-1 harboring ribosomal protein L3 Gly155Arg mutant and cfr-containing p42262 by broth microdilution method; outline: as §3
Staphylococcus aureus [7] = experiment: Antibacterial activity against laboratory-derived Staphylococcus aureus isolate 29213-3 harboring ribosomal protein L3 deltaPhe127-His146 mutant and cfr-containing p42262 by broth microdilution method; outline: as §3
Staphylococcus aureus [8] = experiment: Antibacterial activity against laboratory-derived Staphylococcus aureus isolate 29213-2 harboring ribosomal protein L3 Gly155Arg/Met169Leu mutant and cfr-containing p42262 by broth microdilution method; outline: as §3
Staphylococcus aureus [9] = experiment: Antibacterial activity against laboratory-derived Staphylococcus aureus ATCC 29213 by broth microdilution method; outline: as §1
Staphylococcus aureus [10] = experiment: Antibacterial activity against laboratory-derived Staphylococcus aureus isolate 29213-1 harboring ribosomal protein L3 Gly155Arg mutant by broth microdilution method; outline: as §1
Staphylococcus aureus [11] = experiment: Antibacterial activity against clinical-derived Staphylococcus aureus isolate harboring ribosomal protein L3 deltaSer145/His146Tyr mutant by broth microdilution method; outline: as §2
Staphylococcus aureus [12] = experiment: Antibacterial activity against laboratory-generated cfr-transformed Staphylococcus aureus by broth microdilution method
Outline: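 Isogenic panel in the S. aureus ATCC 29213 background: wild-type parent and three laboratory-selected L3 mutants, each electroporated with cfr plasmid p42262 from clinical strain 42262. MICs were read by CLSI broth microdilution.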

Staphylococcus aureus [13] = experiment: Antibacterial activity against cfr positive Staphylococcus aureus clinical isolate by broth microdilution method
Outline: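 MICs against clinical cfr-positive S. aureus isolates (groups 1–3 plus an environmental strain), by CLSI broth microdilution. Non-isogenic ATCC 29213 served as a linezolid-susceptible control strain. Isolates were also characterised by sequencing 23S rRNA domain V (all alleles), rplC (L3) and rplD (L4).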

Row | SMILES | MIC (Staphylococcus aureus [1]) [µg/mL] | MIC (Staphylococcus aureus [2]) [µg/mL] | MIC (Staphylococcus aureus [3]) [µg/mL] | MIC (Staphylococcus aureus [4]) [µg/mL] | MIC (Staphylococcus aureus [5]) [µg/mL] | MIC (Staphylococcus aureus [6]) [µg/mL] | MIC (Staphylococcus aureus [7]) [µg/mL] | MIC (Staphylococcus aureus [8]) [µg/mL] | MIC (Staphylococcus aureus [9]) [µg/mL] | MIC (Staphylococcus aureus [10]) [µg/mL] | MIC (Staphylococcus aureus [11]) [µg/mL] | MIC (Staphylococcus aureus [12]) [µg/mL] | MIC (Staphylococcus aureus [13]) [µg/mL]
1 | O=C(N[C@H](CO)[C@H](O)c1ccc([N+](=O)[O-])cc1)C(Cl)Cl [CHLORAMPHENICOL] | 8 (≈ 24.8 µM) | > 64 | 8 (≈ 24.8 µM) | > 64 | > 64 | > 64 | > 64 | > 64 | 8 (≈ 24.8 µM) | 8 (≈ 24.8 µM) | > 64 | – | –
2 | CC(=O)NC[C@H]1CN(c2ccc(N3CCOCC3)c(F)c2)C(=O)O1 [LINEZOLID] | 8 (≈ 23.7 µM) | 16 (≈ 47.4 µM) | 8 (≈ 23.7 µM) | 64 (≈ 190 µM) | 16 (≈ 47.4 µM) | 32 (≈ 94.9 µM) | 64 (≈ 190 µM) | 64 (≈ 190 µM) | – | – | 32 (≈ 94.9 µM) | 8 (≈ 23.7 µM) | 8 (≈ 23.7 µM)
3 | CC(=O)NC[C@H]1CN(c2ccc(-c3ccc(CNCc4cnn[nH]4)cc3)c(F)c2)C(=O)O1 [RADEZOLID] | 2 (≈ 4.56 µM) | 4 (≈ 9.12 µM) | 2 (≈ 4.56 µM) | 8 (≈ 18.2 µM) | 2 (≈ 4.56 µM) | 4 (≈ 9.12 µM) | 8 (≈ 18.2 µM) | 8 (≈ 18.2 µM) | 1 (≈ 2.28 µM) | 1 (≈ 2.28 µM) | 4 (≈ 9.12 µM) | – | –
4 | Cn1nnc(-c2ccc(-c3ccc(N4C[C@H](CO)OC4=O)cc3F)cn2)n1 [TEDIZOLID] | 2 (≈ 5.4 µM) | 0.5 (≈ 1.35 µM) | 2 (≈ 5.4 µM) | 2 (≈ 5.4 µM) | 0.5 (≈ 1.35 µM) | 1 (≈ 2.7 µM) | 2 (≈ 5.4 µM) | 2 (≈ 5.4 µM) | 0.5 (≈ 1.35 µM) | 1 (≈ 2.7 µM) | 1 (≈ 2.7 µM) | – | –
5 | C=C[C@]1(C)C[C@@H](OC(=O)CSCCN(CC)CC)[C@]2(C)[C@H](C)CC[C@]3(CCC(=O)[C@H]32)[C@@H](C)[C@@H]1O [TIAMULIN] | 4 (≈ 8.1 µM) | > 64 | 4 (≈ 8.1 µM) | > 64 | > 64 | > 64 | > 64 | > 64 | 0.5 (≈ 1.01 µM) | 8 (≈ 16.2 µM) | > 64 | – | –
